CHT allo act: allosterically activates the human high affinity choline transporter; AID 488977; B-score at 10 µM; CHT-expressing cells, membrane potential dye, choline EC20; stronger effect = higher value; LV-AA mutant CHT in HEK293 cells; Q9GZV3; actives 0.49% (n = 310,000);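 active = initial fluorescence not abnormally high and integrated response B-score, plate-corrected, over 3 SD above library mean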
Target sequence (Q9GZV3 whole entry, looked up): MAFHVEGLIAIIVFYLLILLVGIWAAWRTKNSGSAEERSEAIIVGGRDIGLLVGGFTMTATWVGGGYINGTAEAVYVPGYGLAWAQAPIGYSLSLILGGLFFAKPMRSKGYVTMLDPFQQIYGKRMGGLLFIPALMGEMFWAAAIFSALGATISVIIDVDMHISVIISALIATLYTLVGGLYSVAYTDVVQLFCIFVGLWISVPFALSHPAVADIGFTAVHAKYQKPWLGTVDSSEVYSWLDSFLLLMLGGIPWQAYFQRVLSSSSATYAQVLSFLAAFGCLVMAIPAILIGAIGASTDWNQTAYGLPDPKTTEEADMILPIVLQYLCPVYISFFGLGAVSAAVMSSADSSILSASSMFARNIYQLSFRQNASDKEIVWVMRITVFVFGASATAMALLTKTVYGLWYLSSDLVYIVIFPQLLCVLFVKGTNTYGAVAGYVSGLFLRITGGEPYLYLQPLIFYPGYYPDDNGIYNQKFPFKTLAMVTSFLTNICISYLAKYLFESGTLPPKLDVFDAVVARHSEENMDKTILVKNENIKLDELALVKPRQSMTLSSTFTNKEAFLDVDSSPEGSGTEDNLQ
proCasp7 act: counter-screen for procaspase-3 activators: activators of human procaspase-7 | recombinant procaspase-7, Ac-DEVD-pNA absorbance 405 nm; D23A/D198A/D206A triple mutant, cannot self-cleave; scale: DMSO 0, 5 µM enzyme 100 | activation, % at 8.5 µM | actives 0.093% (n = 330,000);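 active = percent activation above the screen-wide mean plus 3 SD, cut at about 25% in these data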
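Assay system: Uncleavable procaspase-7 mutant enzyme | Input: 2 µM procaspase-7 mutant as dispensed | Timing: 1 h compound preincubation, 2 h substrate cleavage, 25 °C | Repeats: One well per compound | Control set: DMSO wells as 0%, DMSO with 5 µM added PC-7 as 100% | Technique: Epi-absorbance of released pNA at 405 nm, two timepoints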
procasp3 activ: activators of human procaspase-3 | actives 0.11% (n = 330,000) | activation, % at 8.5 µM | AID 463141 | P42574 | recombinant procaspase-3 D3A, Ac-DEVD-pNA absorbance 405 nm;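 active = activation above the mean of all tested compounds plus 3 SD, cut at about 21% in these data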;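 also: 0% = DMSO alone and 100% = DMSO wells spiked with extra 5 µM PC-3 D3A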
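Evaluation: percent activation relative to control range; Material: Procaspase-3 D3A mutant, all three cleavage aspartates alanine; Compound: single dose, 8.5 µM nominal compound, 0.8% DMSO; Replication: one well per compound; Signal: absorbance at 405 nm, 0 and 120 min; Schedule: 1 h preincubation plus 2 h reaction at 25 °C.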
CHT inh: inhibits the human high affinity choline transporter. Q9GZV3. CHT-expressing cells, membrane potential dye, choline response; stronger effect = lower value. B-score at 10 µM. actives 0.86% (n = 310,000);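 active = B-score over 3 SD under the library average, and starting fluorescence ratio not unusually high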;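 also: choline stimulus applied at its EC90 after an EC20 pre-addition; B-score computed on integrated fluorescence ratio after choline addition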
CHT block conf: confirmation of human choline transporter CHT inhibitors. CHT-expressing cells, choline membrane potential dye; LV-to-AA substituted CHT, HEK293 cells. shares compounds with CHT inh. CHT activity remaining % of control (stronger effect = lower value), % at 10 µM. AID 493221. actives 70% (n = 2,400);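 active = choline transporter activity left, mean of duplicates at 10 µM, below buffer-only control mean minus 3 SD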;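 also: depolarization triggered by choline at its EC90 following an EC20 pre-addition; 0% = hemicholinium-3 full block and 100% = buffer-only control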
HEK293 MPD ctr: CHT inhibitor counter-screen hit in parental HEK293 cells; AID 493222; actives 4% (n = 2,400); shares compounds with CHT inh; membrane potential ratio readout (active if shifted either direction beyond buffer ±3SD; no single direction) at 10 µM; membrane potential dye, choline response; active = decrease or increase beyond buffer ±3SD;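 also: parental cells lack the transporter so any hit is non-specific; ratio is peak minus trough fluorescence over baseline after EC90 choline challenge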
Active calls of the source: *; i = inactive; / = no result given. In the library only some 1.3% were active in any assay of this set; here they are far more common.

SMILES	CHT allo act	proCasp7 act	procasp3 activ	CHT inh	CHT block conf	HEK293 MPD ctr
CCN(CC)S(=O)(=O)c1ccc(OC)c(NC(=S)Nc2ccc(C)c(C)c2)c1	i	-10	5	-6*	53%*	i
CC1(C)c2[nH]c3ccccc3c2C[C@@H]2C(=O)N(Cc3ccccc3)C(=O)N21	i	12	8	-6.2*	57%*	i
C=C[C@@]1(C)CC(=O)[C@]2(O)[C@@]3(C)[C@@H](O)CCC(C)(C)[C@@H]3[C@H](OC(C)=O)[C@H](O)[C@@]2(C)O1	i	-3	10	-8.1*	37%*	i
COc1ccccc1-n1c(=O)c(C#N)c(-c2ccc([N+](=O)[O-])cc2)c2cc(C(=O)c3cc(F)ccc3O)cnc21	i	4	6	i	/	/
Cc1c(NC(=S)NC(=O)c2cccc3ccccc23)cccc1C(=O)O	i	11	-1	i	/	/
c1ccc(CN2CCN(c3nc4ccccc4n4cnnc34)CC2)cc1	i	-5	3	-5.5*	59%*	i
O=C(CCc1nc(-c2ccccc2Cl)no1)Nc1cccnc1	i	4	7	i	/	/
CC(C)c1ccc(-c2nc3ccccc3s2)cc1	i	-7	7	-8.4*	i	i
Clc1ncccc1-c1nc2ccccc2s1	i	5	3	i	/	/
CCN(C[C@H]1N[C@@](CC)(C(=O)OC)[C@H]2C(=O)N(Cc3ccccc3)C(=O)[C@@H]12)C(=O)COc1ccccc1	/	-6	-4	/	/	/
Cc1cccc(-n2c(SCC(=O)NCC3CCCO3)nc3ccccc3c2=O)c1C (stereo unspecified)	/	1	8	/	/	/
Clc1cccc(CNCCNCc2cccc(Cl)c2)c1	i	-7	0	-7*	70%*	i
O=C(NC1CCCN(Cc2ccc(Cl)cc2)C1)c1ccoc1 (stereo unspecified)	i	5	-1	i	/	/
N=c1n(CCN2CCCCC2)c2ccccc2n1CC(O)c1ccco1 (stereo unspecified)	i	11	-7	i	/	/
Cc1cc(C)n(CCNC(=O)CC2C(=O)NCCN2Cc2ccccc2C(F)(F)F)n1 (stereo unspecified)	i	0	-4	-6.4*	i	i
COc1ccccc1-c1ccc(=O)n(CC(=O)NC2CCc3ccccc32)n1 (stereo unspecified)	i	3	-2	-8.4*	i	i
CC1CCN(C(=O)CN2C(=O)NC(c3ccccc3)(c3ccccc3)C2=O)CC1	/	4	5	/	/	/
COc1ccc(N2CC(C(=O)Nc3cccnc3)CC2=O)cc1 (stereo unspecified)	i	4	4	i	/	/
Cc1nn(-c2ccccc2)nc1C(=O)Nc1nnc(C(F)(F)F)s1	i	3	-4	-12*	43%*	i
COc1ccc(Cc2nc3ccc(C(=O)NCCCSC)cc3o2)cc1OC	i	6	5	i	/	/
COc1ccc(N2CCN(C(=O)c3cc(-c4cccs4)nc4ccccc34)CC2)cc1	i	0	9	-6.1*	i	i
Cc1cc(C)nc(SCc2cc(=O)c(OC(=O)c3ccc(S(=O)(=O)N4CCCC4)cc3)co2)n1	i	5	6	-7.2*	51%*	i
Nn1c(SCC(=O)Nc2cccc(S(N)(=O)=O)c2)nnc1C1CC1	i	7	-6	i	/	/
CCN(CC(=O)Nc1c(F)cccc1F)C(=O)C1CC(=O)N(CCc2ccc(OC)c(OC)c2)C1 (stereo unspecified)	/	-2	10	/	/	/
CC(=O)NS(=O)(=O)c1ccc(NC(=S)NC(=O)Cc2ccccc2)cc1	i	3	-7	-7.5*	i	i
SMILES	CHT allo act	proCasp7 act	procasp3 activ	CHT inh	CHT block conf	HEK293 MPD ctr
Cc1cc(C)nc(SCc2cc(=O)c(OC(=O)c3ccco3)co2)n1	i	-2	3	-6.1*	17%*	i
O=C(O)CC(c1ccc(C(F)(F)F)cc1)N1Cc2ccccc2C1=O (stereo unspecified)	i	12	8	i	/	/
Cc1cccc(NC(=O)CSc2nnc(CNC(=O)c3ccco3)n2C)c1C	i	-6	5	i	/	/
Cc1ccc(C2CC2C(=O)NNC(=S)Nc2cccc(C)c2)cc1 (stereo unspecified)	i	-6	0	i	/	/
CC1CC(C)CN(S(=O)(=O)c2ccc(NC(=O)[C@@H]3CCCN3C(=O)c3cccs3)cc2)C1 (stereo partly specified)	/	-4	1	/	/	/
O=C(COc1ccccc1)Nc1cccc(-c2nc3cc4ccccc4cc3[nH]2)c1	i	-3	-5	i	/	/
CCOC(=O)N1CCN(C2=Nc3cccc4cccc2c34)CC1	i	-3	-8	-7.1*	/	/
CCC(=O)N1CCc2cc(Br)cc(S(=O)(=O)NC3CCN(Cc4ccccc4)CC3)c21	i	-2	-3	-9*	38%*	3.2*
Nc1cc(N)nc(SCC(=O)NC(=O)NC2CCCC2)n1	/	-4	-5	/	/	/
COc1ccccc1C(CCN(Cc1cccs1)C(C)=O)c1ccco1 (stereo unspecified)	i	-13	-15	i	/	/
Cc1cnc(C(=O)OCC(=O)Nc2ccc(Br)c(C)c2)cn1	/	7	-5	/	/	/
O=C(Nc1cccc(C(=O)N2CCCCC2)c1)c1ccccc1Br	i	8	-1	-5.2*	25%*	i
O=C(O)c1ccc(/C=N/Nc2nc3ccccc3[nH]2)cc1	i	6	-3	i	/	/
CCN(CC)c1ncnc2c1[nH]c1ccccc12	i	0	2	-6.6*	52%*	i
COc1cc2c(cc1OC)-c1cc(NC3CCCCCCC3)nc(=O)n1CC2	i	-2	2	-7.6*	27%*	i
CC1CN(C(=O)CCC(=O)NCc2ccccc2)c2ccccc2O1 (stereo unspecified)	i	-11	-1	i	/	/
Cc1cc(=O)[nH]c(SCCOc2ccc(OC(C)C)cc2)n1	i	4	0	-5*	i	i

Bioassay records (PubChem)
